Measurements: PMC9884086 (Journal of Medicinal Chemistry, 2023)
Blank lines part the entries; values can stand above or below the compound they belong to.

Experiments:
[1] = biological target: Human PDE10A2 (Homo sapiens, UniProt Q9Y233); assay: PDE10A fluorescence polarization; assay type: biochemical
[2] = test system: 5-strain Ames test; assay: Microbial mutagenesis assay; assay type: cell-based
[3] = biological target: full length human PDE10A2 (Homo sapiens, UniProt Q9Y233); assay: Surface plasmon resonance binding kinetics; settings: SPR
[4] = test system: other PDE enzyme families (PDE1–PDE11); assay: PDE selectivity over the other PDE enzyme families; assay type: biochemical; settings: tables 1 and 2; over other PDEs
[5] = Passive permeability; assay type: in vitro ADME; settings: not told
[6] = biological target: T1, PDE10A (Rattus norvegicus, UniProt Q9QYJ6); assay: In vivo PDE10A enzyme occupancy in rat striatum with [3H]MK-8193; design: species or system Wistar–Hannover rats
T1 sequence (Q9QYJ6 1-794): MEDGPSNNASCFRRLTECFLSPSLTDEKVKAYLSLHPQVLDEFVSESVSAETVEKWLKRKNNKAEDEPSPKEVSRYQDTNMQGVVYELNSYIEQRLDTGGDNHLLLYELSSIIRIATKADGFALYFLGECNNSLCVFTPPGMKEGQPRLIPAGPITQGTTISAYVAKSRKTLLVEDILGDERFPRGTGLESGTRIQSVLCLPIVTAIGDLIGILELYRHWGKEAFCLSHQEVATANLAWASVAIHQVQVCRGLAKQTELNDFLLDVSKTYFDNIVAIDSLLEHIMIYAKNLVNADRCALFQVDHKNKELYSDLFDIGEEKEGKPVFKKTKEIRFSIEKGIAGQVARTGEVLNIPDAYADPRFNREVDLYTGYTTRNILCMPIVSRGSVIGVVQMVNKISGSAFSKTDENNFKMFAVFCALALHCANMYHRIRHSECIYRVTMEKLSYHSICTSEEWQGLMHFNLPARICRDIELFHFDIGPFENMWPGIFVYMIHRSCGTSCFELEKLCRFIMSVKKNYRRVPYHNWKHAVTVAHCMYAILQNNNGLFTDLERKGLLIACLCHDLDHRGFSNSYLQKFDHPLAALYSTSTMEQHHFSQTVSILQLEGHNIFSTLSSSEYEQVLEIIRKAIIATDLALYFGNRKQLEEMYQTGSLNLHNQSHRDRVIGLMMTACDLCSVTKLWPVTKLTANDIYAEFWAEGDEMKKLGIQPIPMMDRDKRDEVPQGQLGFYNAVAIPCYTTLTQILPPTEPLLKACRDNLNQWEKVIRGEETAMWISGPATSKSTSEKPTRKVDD

[7] = test system: catalepsy in the rats; assay: Catalepsy in rats; assay type: in vivo; settings: compared with atypical antipsychotics, data not shown
[8] = test system: MK-801-induced locomotor activity in rats; assay: MK-801-induced psychomotor; assay type: in vivo; settings: MK-801 model, striatal occupancy derived from plasma exposures
[9] = test system: acute episode of schizophrenia; settings: patients experiencing an acute episode of schizophrenia; cited from earlier work
[10] = test system: novel objection recognition in rats; assay: Novel objection recognition assay; assay type: in vivo; settings: for novel objection recognition: rats, vs vehicle, p <0.05
How it was run: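 Rats dosed orally with test compound; donepezil 0.56 mg/kg as reference. Plasma was taken 1 h post dose at the end of the behavioral study (n = 4/group). Striatal PDE10A occupancy was derived from these end-of-study plasma exposures. Significance was tested against vehicle.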

[11] = biological target: Iks (Homo sapiens, UniProt P51787); assay: Ion channel profile, Iks; assay type: cell-based
[12] = test system: Chinese hamster ovary cells; assay: Assay for chromosomal aberrations; assay type: cell-based
[13] = test system: circulating levels of prolactin; assay: Circulating prolactin in rats; assay type: in vivo; settings: data not shown
[14] = Weight gain in rats; assay type: in vivo; settings: data not shown

Chain of Human PDE10A2 (Q9Y233 267-1055): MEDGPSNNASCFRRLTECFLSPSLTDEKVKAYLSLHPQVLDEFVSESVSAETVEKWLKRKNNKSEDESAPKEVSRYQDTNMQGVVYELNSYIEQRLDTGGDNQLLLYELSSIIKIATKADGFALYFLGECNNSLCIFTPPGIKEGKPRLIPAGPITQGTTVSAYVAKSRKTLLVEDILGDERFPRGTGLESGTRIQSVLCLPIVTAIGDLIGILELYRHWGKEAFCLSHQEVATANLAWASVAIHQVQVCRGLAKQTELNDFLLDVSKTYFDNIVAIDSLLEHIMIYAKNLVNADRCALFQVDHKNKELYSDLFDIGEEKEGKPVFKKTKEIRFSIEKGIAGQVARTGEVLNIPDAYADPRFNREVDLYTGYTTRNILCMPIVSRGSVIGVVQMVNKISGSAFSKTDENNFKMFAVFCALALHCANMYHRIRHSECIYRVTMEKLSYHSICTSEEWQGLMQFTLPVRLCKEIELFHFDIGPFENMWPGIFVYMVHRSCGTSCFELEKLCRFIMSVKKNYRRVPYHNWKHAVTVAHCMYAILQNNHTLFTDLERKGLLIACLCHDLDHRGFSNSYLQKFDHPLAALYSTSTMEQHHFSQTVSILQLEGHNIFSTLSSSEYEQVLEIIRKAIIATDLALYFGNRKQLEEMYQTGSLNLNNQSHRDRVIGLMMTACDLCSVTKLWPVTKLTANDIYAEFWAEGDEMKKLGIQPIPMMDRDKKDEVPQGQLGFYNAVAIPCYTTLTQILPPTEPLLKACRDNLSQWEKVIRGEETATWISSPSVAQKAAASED
Chain of full length human PDE10A2 (Q9Y233 715-1055): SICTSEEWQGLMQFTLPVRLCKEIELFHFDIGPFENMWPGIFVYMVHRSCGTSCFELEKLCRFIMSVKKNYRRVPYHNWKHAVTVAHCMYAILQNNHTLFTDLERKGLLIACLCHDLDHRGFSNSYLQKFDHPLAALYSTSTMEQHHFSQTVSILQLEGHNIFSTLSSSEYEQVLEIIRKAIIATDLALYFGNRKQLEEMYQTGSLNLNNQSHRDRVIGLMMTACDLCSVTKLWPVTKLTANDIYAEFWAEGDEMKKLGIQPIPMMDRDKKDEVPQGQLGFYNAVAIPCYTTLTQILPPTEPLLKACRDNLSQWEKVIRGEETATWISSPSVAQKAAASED
Chain of Iks (P51787 whole entry): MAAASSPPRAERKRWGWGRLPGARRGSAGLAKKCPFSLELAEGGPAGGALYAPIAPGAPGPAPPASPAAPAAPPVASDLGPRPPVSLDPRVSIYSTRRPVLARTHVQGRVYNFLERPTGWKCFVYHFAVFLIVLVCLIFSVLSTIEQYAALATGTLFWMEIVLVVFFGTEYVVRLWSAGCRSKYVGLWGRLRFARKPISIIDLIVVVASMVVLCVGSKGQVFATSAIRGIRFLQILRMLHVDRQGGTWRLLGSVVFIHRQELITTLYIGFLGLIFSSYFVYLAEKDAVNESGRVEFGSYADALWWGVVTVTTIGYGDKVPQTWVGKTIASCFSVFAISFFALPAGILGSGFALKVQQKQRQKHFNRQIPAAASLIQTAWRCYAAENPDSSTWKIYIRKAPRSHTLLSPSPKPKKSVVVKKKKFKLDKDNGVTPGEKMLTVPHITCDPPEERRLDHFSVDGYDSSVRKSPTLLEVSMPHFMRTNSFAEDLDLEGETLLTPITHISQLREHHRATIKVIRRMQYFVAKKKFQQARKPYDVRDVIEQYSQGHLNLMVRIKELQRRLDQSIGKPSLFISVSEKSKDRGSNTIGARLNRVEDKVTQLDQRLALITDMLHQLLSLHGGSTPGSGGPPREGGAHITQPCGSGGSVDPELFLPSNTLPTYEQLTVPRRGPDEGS

LBE (ligand binding efficiency) [1]: 0.57
SMILES: Cc1c(Cl)nc(C2CC2)nc1Cl [Compound 1]

SMILES: Cc1ccc([C@H]2C[C@@H]2COc2cc(NCc3nnc(C)s3)nc(C)n2)nc1 [Compound 18, 2-Methyl-N-((5-methyl-1,3,4-thiadiazol-2-yl)methyl)-6-(((1S,2S)-2-(5-methylpyridin-2-yl)cyclopropyl)methoxy)pyrimidin-4-amine]
LBE (ligand binding efficiency) [1]: 0.54
LLE (ligand-lipophilicity efficiency) [1]: 7.8
microbial mutagenesis (5-strain Ames test) [2]: negative
on-rate [3]: ~8.0 × 10^7 M^–1·s^–1
reversibility of binding [3]: completely reversible
in vitro half-life on the enzyme ([3]; 25 °C): ~6.7 min
PDE selectivity [4]: > 500,000
Papp [5]: 35.4 to 42.6 ×10⁻⁶ cm/s
EC50 [6]: 52 nM
maximal enzyme occupancy in the rat striatum ([6]; PO, higher plasma concentrations): full enzyme occupancy
therapeutic window between antipsychotic-like effects and catalepsy [7]: larger therapeutic window
enzyme occupancy at which efficacy was observed (and above) [8]: approximately 25%
antipsychotic efficacy, initial proof of concept [9]: evidence for antipsychotic efficacy
enzyme occupancy at which significant effects were achieved (and above) ([10]; novel objection recognition, striatal occupancy derived from plasma exposures): approximately 29%
novel objection recognition ([10]; 0.16 and 0.25 mg/kg PO): efficacious
novel objection recognition ([10]; 0.16 and 0.25 mg/kg PO, listed as MK-8189 (18)): significantly improved recognition
IC50 [11]: > 30000 nM
chromosomal aberrations in Chinese hamster ovary cells [12]: negative
effect on circulating levels of prolactin [13]: lack of effect
weight gain [14]: reduced weight gain

SMILES: COc1cc2c(cc1OC)C(=O)C(CC1CCN(Cc3ccccc3)CC1)C2 (stereo not shown) [donepezil, reference compound]
novel objection recognition ([10]; positive control 0.56 mg/kg): significantly improved recognition
